According to ChEMBL document CHEMBL1124367, “Design, synthesis, and testing of potential antisickling agents. 7. Ethacrynic acid analogues” (J Med Chem, 1989):

Assays:
[1] = Solubility ratio of the sickle cell haemoglobin with compound to sickle cell haemoglobin with out compound at 3 mM; format: ADME; conditions: 3000 µM
Summary of the method: (§1)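 HbS purified from red cells by DEAE-Sephacel chromatography and held in 150 mM phosphate, pH 7.4. Compound was added as its sodium salt in 0.15 M phosphate, pH 7.4, and incubated with HbS overnight at 4°C. Samples were sealed in EPR tubes and spun at 150000 g for 2.5 h at 35°C.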

[2] = Solubility ratio for sickle cell haemoglobin in presence and absence of compound; format: ADME; summary of the method: as §1
Canis familiaris [3] = assay: Diuretic activity of compound measured in dog urine after intravenous injection of 5 mg/kg; format: functional, Canis lupus familiaris
[4] = (§2) Solubility ratio of the sickle cell haemoglobin with compound to sickle cell haemoglobin with out compound at 9 mM; format: ADME; conditions: 9000 µM; summary of the method: as §1
[5] = Solubility ratio of the sickle cell haemoglobin with compound to sickle cell haemoglobin with out compound at 7 mM; format: ADME; conditions: 7000 µM; summary of the method: as §1
[6] = Solubility ratio of the sickle cell haemoglobin with compound to sickell cell haemoglobin with out compound at 10 mM; format: ADME; conditions: 10000 µM
Summary of the method: as §1, with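 “4°C. Sodium dithionite was then added (final 58.88 mM, final HbS about 24 g%).” for “4°C.”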

[7] = Solubility ratio of the sickle cell haemoglobin with compound to sickell cell haemoglobin with out compound at 5 mM; format: ADME; conditions: 5000 µM
Summary of the method: as §1, with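 “4°C. Sodium dithionite was then added (final 58.88 mM, final HbS about 24 g%).” for “4°C.”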

[8] = Solubility ratio of the sickel cell haemoglobin with compound to sickle cell haemoglobin with out compound at 3 mM; format: ADME; conditions: 3000 µM
Summary of the method: as §1, with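 “4°C. Sodium dithionite was then added (final 58.88 mM, final HbS about 24 g%).” for “4°C.”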

[9] = Solubility ratio of the sickle cell haemoglobin with compound to sickle cell haemoglobin with out compound at 10 mM; format: ADME; conditions: 10000 µM
Summary of the method: as §1, with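 “4°C. Sodium dithionite was then added (final 58.88 mM, final HbS about 24 g%).” for “4°C.”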

Canis familiaris [10] = assay: Diuretic activity of compound measured in dog urine after intravenous administration of 5 mg/kg
[11] = as §2; format: ADME; conditions: 9000 µM; remark: listed apart in the source
Summary of the method: as §1, with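 “4°C. Sodium dithionite was then added (final 58.88 mM, final HbS about 24 g%).” for “4°C.”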

[12] = Solubility ratio of the sickell cell haemoglobin with compound to sickle cell haemoglobin with out compound at 9 mM; format: ADME; conditions: 9000 µM
Summary of the method: as §1, with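 “4°C. Sodium dithionite was then added (final 58.88 mM, final HbS about 24 g%).” for “4°C.”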

[13] = Solubility ratio of the sickell cell haemoglobin with compound to sickle cell haemoglobin with out compound at 5 mM; format: ADME; conditions: 5000 µM
Summary of the method: as §1, with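 “4°C. Sodium dithionite was then added (final 58.88 mM, final HbS about 24 g%).” for “4°C.”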

[14] = Solubility ratio of the sickell cell haemoglobin with compound to sickle cell haemoglobin with out compound at 7 mM; format: ADME; conditions: 7000 µM
Summary of the method: as §1, with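 “4°C. Sodium dithionite was then added (final 58.88 mM, final HbS about 24 g%).” for “4°C.”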

[15] = Solubility ratio of the sickle cell haemoglobin with compound to sickle cell haemoglobin without compound at 5 mM; format: ADME; conditions: 5000 µM
Summary of the method: as §1, with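 “4°C. Sodium dithionite was then added (final 58.88 mM, final HbS about 24 g%).” for “4°C.”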

Structure (SMILES)	Solubility ratio [1]	Solubility ratio [2]	Diuretic activity (Canis familiaris [3])	Solubility ratio [4]	Solubility ratio [5]	other results
C=C(CC)C(=O)c1ccc(OC(C)(C)C(=O)O)c(Cl)c1Cl	1.05	1.094	0	1.237	1.183	
C=C(CCC)C(=O)c1ccc(OCCCC(=O)O)c(Cl)c1Cl	1.082	1.115		1.149	1.155	
C=C(CC)C(=O)c1ccc(OC2(C(=O)O)CCC2)c(Cl)c1Cl	1.08	1.127		1.202	1.147	
CCC1=C(c2ccc(OCC(=O)O)c(Cl)c2Cl)OC(CC)(C(=O)c2ccc(OCC(=O)O)c(Cl)c2Cl)CC1 (stereo unspecified)			0			Solubility ratio [6]: 0.996; Solubility ratio [7]: 0.993
C=C(CCC)C(=O)c1ccc(OC2(C(=O)O)CCC2)c(Cl)c1Cl	1.057	1.085		1.143	1.099	
C=C(CC)C(=O)c1ccc(OCCCCCC(=O)O)c(Cl)c1Cl		1.086		1.164	1.125	Solubility ratio [8]: 1.063
CC(C)C(Br)C(=O)c1ccc(OCC(=O)O)c(Cl)c1Cl (stereo unspecified)		0.966	3			Solubility ratio [9]: 0.983
CC1(c2ccccc2)Cc2cc(OCC(=O)O)c(Cl)c(Cl)c2C1=O (stereo unspecified) [INDACRINONE]		0.989				Solubility ratio [9]: 1; Diuretic activity (Canis familiaris [10]): 3
C=C(CC)C(=O)c1c(Cl)cc(Cl)cc1OCC(=O)O	1.048	1.08		1.129	1.103	
CC/C(=C/c1ccc(OCC(=O)O)c(Cl)c1Cl)[N+](=O)[O-]	1.051	1.086		1.131	1.096	
CCC1=C(c2ccc(OCCCC(=O)O)c(Cl)c2Cl)OC(CC)(C(=O)c2ccc(OCCCC(=O)O)c(Cl)c2Cl)CC1 (stereo unspecified)		1.059		1.039		
CC(=O)C(=Cc1ccc(OCC(=O)O)c(Cl)c1Cl)C(C)=O			6			
C=C(CC)C(=O)c1ccc(OCCCC(=O)NCC(=O)O)c(Cl)c1Cl	1.107	1.224		1.309	1.287	
C=CC(=O)c1ccc(OCC(=O)O)c(Cl)c1Cl	1.033	1.06		1.095	1.067	
C=C(CC)C(=O)c1ccc(OCCN(CC)CC)c(Cl)c1Cl	1.073	1.077		1.113	1.089	
CC/C(=C/c1ccc(OCC(=O)O)c(OC)c1)[N+](=O)[O-]	1.085	1.128		1.207	1.159	

Structure (SMILES)	Solubility ratio [1]	Solubility ratio [2]	Diuretic activity (Canis familiaris [3])	Solubility ratio [4]	Solubility ratio [5]	other results
CC/C(=C/c1ccc(C(=O)O)cc1Cl)[N+](=O)[O-]	1.052	1.1			1.106	Solubility ratio [11]: 1.15
C=C(CC)C(=O)c1ccc(OCC(=O)NCC(=O)O)c(Cl)c1Cl	1.109	1.145	3	1.327	1.222	
CCC(C(=O)c1ccc(OCC(=O)O)c(Cl)c1Cl)S(C)(=O)=O (stereo unspecified)						Solubility ratio [6]: 1.052; Solubility ratio [7]: 1.029
CC1(C2CCCC2)Cc2cc(OCC(=O)O)c(Cl)c(Cl)c2C1=O (stereo unspecified)		1.01				Solubility ratio [9]: 1.015; Diuretic activity (Canis familiaris [10]): 2
C/C=C(\CC)C(=O)c1ccc(OCC(=O)O)c(Cl)c1Cl	1.017	1.033	5	1.078	1.062	
O=C(c1cccs1)c1cc2c(c(Cl)c1Cl)OC(C(=O)O)C2 (stereo unspecified)		1.076				Solubility ratio [9]: 1.08; Diuretic activity (Canis familiaris [10]): 0
C=C(CC)C(=O)c1ccc(OCCCCC(=O)O)c(Cl)c1Cl	1.081	1.129		1.308	1.2	
CC1(C2CCCC2)Cc2cc(OCCCC(=O)O)c(Cl)c(Cl)c2C1=O (stereo unspecified)		0.961				Solubility ratio [9]: 1.006
C=C(CC)C(=O)c1ccc(OCCC(=O)O)c(Cl)c1Cl	1.112					Solubility ratio [12]: 1.302; Solubility ratio [13]: 1.145; Solubility ratio [14]: 1.188
C=C(CC)C(=O)c1ccc(OCCCC(=O)O)c(Cl)c1Cl	1.084	1.122		1.196	1.168	
CCC(C)C(=O)c1ccc(OCC(=O)O)c(Cl)c1Cl (stereo unspecified)			2			Solubility ratio [9]: 1.088; Solubility ratio [15]: 1.061
CCC(CN(C)C)C(=O)c1ccc(OCC(=O)O)c(Cl)c1Cl.Cl (stereo unspecified)		1.018	4			Solubility ratio [9]: 1.168
C/C(=C/c1ccc(OCC(=O)O)cc1)[N+](=O)[O-]	1.038	1.076	1	1.099	1.075	
C=C(CC)C(=O)c1ccc(OCC(=O)O)c(Cl)c1Cl [ETHACRYNIC ACID]	1.07	1.125	6	1.184	1.151	
CCC1=Cc2cc(OCC(=O)O)c(Cl)c(Cl)c2C1=O	1.074	1.09	5	1.12	1.103	
CCC(SC)C(=O)c1ccc(OCC(=O)O)c(Cl)c1Cl (stereo unspecified)		1.016				Solubility ratio [9]: 1.073
